Data as given in ChEMBL document CHEMBL3865839, “Short Route to the Total Synthesis of Natural Muricadienin and Investigation of Its Cytotoxic Properties” (J Nat Prod, 2016).
One block for each compound: values may come before it. The source made the active and inactive calls. The rule behind the calls is not given here.

What was measured:
[1] = Cytotoxicity against HEK293 cells assessed as reduction in cell viability after 24 hrs by MTT assay; assay type: functional, cell-based; conditions: Homo sapiens, HEK293, 24 h
How it was run: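 HEK293 (HPA Culture Collections) monolayers in DMEM with 10% FBS and 1% penicillin–streptomycin, 37 °C, humidified 5% CO2. Compound dissolved in DMSO, then diluted in culture medium. Antiproliferative read-out by MTT tetrazolium reduction to formazan. Etoposide run as positive control. IC50 determined.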

[2] = system: HEK293; test: Induction of apoptosis in HEK293 cells assessed as viable cells at 0.19 uM after 24 hrs by Annexin V/propidium iodide-dual staining based FACS analysis (reference value: 90.31%); assay type: functional; conditions: Homo sapiens, HEK293, 24 h; read-out: Activity
[3] = system: HEK293; test: Induction of apoptosis in HEK293 cells assessed as late apoptotic cells at 0.19 uM after 24 hrs by Annexin V/propidium iodide-dual staining based FACS analysis (reference value: 4.30%); assay type: functional, Homo sapiens
[4] = system: HEK293; test: Induction of apoptosis in HEK293 cells assessed as necrotic cells at 0.19 uM after 24 hrs by Annexin V/propidium iodide-dual staining based FACS analysis (reference value: 3.35%); assay type: functional, Homo sapiens
[5] = system: HEK293; test: Induction of apoptosis in HEK293 cells assessed as early apoptotic cells at 0.19 uM after 24 hrs by Annexin V/propidium iodide-dual staining based FACS analysis (reference value: 2.04%); assay type: functional, Homo sapiens
[6] = target: T1, DNA topoisomerase 1 (Homo sapiens) (UniProt P11387); test: Inhibition of human Top1 using pHOT as substrate assessed as suppression of relaxation of DNA supercoil at >50 uM after 30 mins by ethidium bromide-based agarose gel electrophoresis
T1 sequence (whole entry): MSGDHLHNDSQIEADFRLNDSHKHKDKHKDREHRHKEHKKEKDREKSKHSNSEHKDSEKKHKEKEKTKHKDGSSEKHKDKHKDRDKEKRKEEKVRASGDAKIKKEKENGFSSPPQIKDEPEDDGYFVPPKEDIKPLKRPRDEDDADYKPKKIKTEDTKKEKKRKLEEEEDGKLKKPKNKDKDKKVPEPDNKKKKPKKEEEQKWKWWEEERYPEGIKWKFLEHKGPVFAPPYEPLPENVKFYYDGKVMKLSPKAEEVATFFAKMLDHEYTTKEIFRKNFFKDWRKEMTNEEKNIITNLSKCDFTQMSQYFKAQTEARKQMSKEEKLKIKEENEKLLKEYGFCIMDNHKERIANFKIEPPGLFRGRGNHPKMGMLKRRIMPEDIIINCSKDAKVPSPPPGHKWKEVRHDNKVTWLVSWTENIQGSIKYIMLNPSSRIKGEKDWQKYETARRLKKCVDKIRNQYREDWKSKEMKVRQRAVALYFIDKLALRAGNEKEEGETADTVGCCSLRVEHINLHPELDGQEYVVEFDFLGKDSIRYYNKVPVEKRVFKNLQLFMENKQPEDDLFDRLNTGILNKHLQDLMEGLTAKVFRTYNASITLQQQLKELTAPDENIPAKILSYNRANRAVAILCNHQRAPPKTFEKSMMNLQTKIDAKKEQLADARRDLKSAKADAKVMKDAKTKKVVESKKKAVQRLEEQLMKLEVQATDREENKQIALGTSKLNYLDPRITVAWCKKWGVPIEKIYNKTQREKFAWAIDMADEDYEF

[7] = system: HEK293; test: Induction of apoptosis in HEK293 cells assessed as viable cells at 0.48 uM after 24 hrs by Annexin V/propidium iodide-dual staining based FACS analysis (reference value: 90.31%); assay type: functional; conditions: Homo sapiens, HEK293, 24 h; read-out: Activity
[8] = system: HEK293; test: Induction of apoptosis in HEK293 cells assessed as early apoptotic cells at 0.48 uM after 24 hrs by Annexin V/propidium iodide-dual staining based FACS analysis (reference value: 2.04%); assay type: functional, Homo sapiens
[9] = system: HEK293; test: Induction of apoptosis in HEK293 cells assessed as necrotic cells at 0.1 uM after 24 hrs by Annexin V/propidium iodide-dual staining based FACS analysis (reference value: 3.35%); assay type: functional, Homo sapiens
[10] = system: HEK293; test: Induction of apoptosis in HEK293 cells assessed as early apoptotic cells at 0.1 uM after 24 hrs by Annexin V/propidium iodide-dual staining based FACS analysis (reference value: 2.04%); assay type: functional, Homo sapiens
[11] = system: HEK293; test: Induction of apoptosis in HEK293 cells assessed as viable cells at 0.1 uM after 24 hrs by Annexin V/propidium iodide-dual staining based FACS analysis (reference value: 90.31%); assay type: functional; conditions: Homo sapiens, HEK293, 24 h; read-out: Activity
[12] = system: HEK293; test: Induction of apoptosis in HEK293 cells assessed as late apoptotic cells at 0.48 uM after 24 hrs by Annexin V/propidium iodide-dual staining based FACS analysis (reference value: 4.30%); assay type: functional, Homo sapiens
[13] = system: HEK293; test: Induction of apoptosis in HEK293 cells after 24 hrs by Annexin V/propidium iodide-dual staining based FACS analysis; assay type: functional, cell-based; conditions: Homo sapiens
[14] = system: HEK293; test: Induction of apoptosis in HEK293 cells assessed as necrotic cells at 0.48 uM after 24 hrs by Annexin V/propidium iodide-dual staining based FACS analysis (reference value: 3.35%); assay type: functional, Homo sapiens
[15] = target: DNA topoisomerase 2-alpha (Homo sapiens) (UniProt P11388); test: Inhibition of human Top2alpha using pHOT as substrate assessed as suppression of relaxation of DNA supercoil at >1 uM after 30 mins administered prior to enzyme addition by ethidium bromide-based agarose gel electrophoresis
[16] = system: HEK293; test: Induction of apoptosis in HEK293 cells assessed as late apoptotic cells at 0.1 uM after 24 hrs by Annexin V/propidium iodide-dual staining based FACS analysis (reference value: 4.30%); assay type: functional, Homo sapiens

Sequence of DNA topoisomerase 2-alpha (Homo sapiens) (P11388 whole entry): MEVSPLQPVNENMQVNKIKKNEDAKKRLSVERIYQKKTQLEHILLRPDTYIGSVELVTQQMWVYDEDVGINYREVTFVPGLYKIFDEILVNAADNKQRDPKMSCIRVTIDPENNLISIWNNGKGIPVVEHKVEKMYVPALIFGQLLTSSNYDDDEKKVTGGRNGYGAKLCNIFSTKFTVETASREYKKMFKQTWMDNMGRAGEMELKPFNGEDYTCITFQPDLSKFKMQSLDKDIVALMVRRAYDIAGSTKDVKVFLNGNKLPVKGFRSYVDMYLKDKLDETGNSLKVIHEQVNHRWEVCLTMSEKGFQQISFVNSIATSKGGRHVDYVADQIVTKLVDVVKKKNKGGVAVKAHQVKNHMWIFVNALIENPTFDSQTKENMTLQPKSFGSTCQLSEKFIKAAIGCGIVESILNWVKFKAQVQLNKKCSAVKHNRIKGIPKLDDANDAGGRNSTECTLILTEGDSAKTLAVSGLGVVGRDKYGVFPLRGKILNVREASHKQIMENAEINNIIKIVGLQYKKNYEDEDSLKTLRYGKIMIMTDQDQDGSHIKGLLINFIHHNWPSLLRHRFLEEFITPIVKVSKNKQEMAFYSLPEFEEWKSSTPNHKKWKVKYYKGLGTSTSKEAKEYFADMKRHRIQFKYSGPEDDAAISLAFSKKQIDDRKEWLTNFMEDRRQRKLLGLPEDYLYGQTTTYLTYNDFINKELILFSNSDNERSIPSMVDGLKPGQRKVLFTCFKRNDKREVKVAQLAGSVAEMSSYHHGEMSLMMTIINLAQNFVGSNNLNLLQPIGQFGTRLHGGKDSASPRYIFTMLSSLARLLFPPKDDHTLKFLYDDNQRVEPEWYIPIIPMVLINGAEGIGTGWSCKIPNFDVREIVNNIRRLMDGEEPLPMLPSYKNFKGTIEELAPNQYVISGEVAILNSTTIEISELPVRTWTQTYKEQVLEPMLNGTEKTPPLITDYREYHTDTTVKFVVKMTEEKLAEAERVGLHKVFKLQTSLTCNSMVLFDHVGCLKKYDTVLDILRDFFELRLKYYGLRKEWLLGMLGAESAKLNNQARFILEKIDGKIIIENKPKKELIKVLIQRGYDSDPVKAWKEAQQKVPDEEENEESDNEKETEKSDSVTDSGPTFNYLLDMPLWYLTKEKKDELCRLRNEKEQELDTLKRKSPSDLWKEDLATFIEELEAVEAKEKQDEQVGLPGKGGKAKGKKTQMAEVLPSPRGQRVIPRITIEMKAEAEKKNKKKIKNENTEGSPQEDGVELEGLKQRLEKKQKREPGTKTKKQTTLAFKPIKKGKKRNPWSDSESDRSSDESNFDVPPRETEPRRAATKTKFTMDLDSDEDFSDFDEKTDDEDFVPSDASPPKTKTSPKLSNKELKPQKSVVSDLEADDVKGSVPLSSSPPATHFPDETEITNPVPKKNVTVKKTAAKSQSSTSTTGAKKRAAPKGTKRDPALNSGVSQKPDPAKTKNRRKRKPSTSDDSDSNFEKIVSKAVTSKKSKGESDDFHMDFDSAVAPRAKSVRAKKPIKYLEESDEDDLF

Compound: COc1cc([C@@H]2c3cc4c(cc3[C@@H](O[C@@H]3O[C@@H]5CO[C@@H](C)O[C@H]5[C@H](O)[C@H]3O)[C@H]3COC(=O)[C@H]23)OCO4)cc(OC)c1O [ETOPOSIDE]
- IC50 [1]: 600 nM

- inhibition [6]: Active
- inhibition [15]: Active
Compound: CCCCCCCCCCCC/C=C\CC/C=C\CCCCCCCCCCCCC1=C[C@H](C)OC1=O
- viability at 0.19 µM [2]: 67.5%
- Activity [3]: 15.3%
- Activity [4]: 6.7%
- Activity [5]: 10.49%
- viability at 0.48 µM [7]: 48.6%
- Activity [8]: 16.14%
- Activity [9]: 4.3%
- Activity [10]: 5.31%
- IC50 [1]: 390 nM
- viability at 0.1 µM [11]: 82.3%
- Activity [12]: 27.32%
- Activity [13]: Dose-dependent effect
- Activity [14]: 7.91%
- Activity [16]: 8.09%
